For 12 compounds, inhibition, viability and fold change (FC) results are on record in ChEMBL document CHEMBL3596168, “Novel inhibitors of RANKL-induced osteoclastogenesis: Design, synthesis, and biological evaluation of 6-(2,4-difluorophenyl)-3-phenyl-2H-benzo[e][1,3]oxazine-2,4(3H)-diones” (Bioorg Med Chem, 2015).

SMILES strings stand for the structures. Activity calls are given as the source filed them. The calls are words filed in the database; no cut-off is given here.

Data set [1] concerns the target T1, Tumor necrosis factor ligand superfamily member 11 (Mus musculus) (UniProt O35235).
T1 sequence (whole entry): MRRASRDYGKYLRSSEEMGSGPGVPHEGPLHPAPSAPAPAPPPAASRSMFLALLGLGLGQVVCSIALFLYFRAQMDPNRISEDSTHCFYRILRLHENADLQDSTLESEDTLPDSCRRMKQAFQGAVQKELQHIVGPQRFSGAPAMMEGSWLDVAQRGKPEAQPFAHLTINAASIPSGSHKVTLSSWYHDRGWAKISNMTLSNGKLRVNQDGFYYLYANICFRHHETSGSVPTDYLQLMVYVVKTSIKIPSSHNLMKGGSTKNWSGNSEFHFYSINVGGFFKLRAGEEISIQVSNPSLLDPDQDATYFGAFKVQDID
The data set is described as follows: Inhibition of recombinant mouse RANKL-induced osteoclastogenesis of mouse RAW264.7 cells assessed as reduction of TRAP-positive multinucleated cells at 5 uM after 4 days by light microscopic analysis relative to control. Type of data set: cell-based. Summed up: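 RAW264.7 cells were cultured 4 days in α-MEM with 10% FBS, 2 mM L-glutamine and RANKL 100 ng/mL, with or without compound at 5 µM. Medium was changed on day 2. Cells were fixed in acetone/citrate/formaldehyde and stained for TRAP for 1 h at 37 °C. TRAP+ cells with three or more nuclei were counted by light microscopy. Inhibition = 100% − MNCs (%). At least three independent experiments.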

The nature of data set [2]: Cytotoxicity against mouse RAW264.7 cells assessed as cell viability at 5 uM after 24 hrs by MTT assay relative to control. The data set is classed as cell-based. The settings on record: read-out: Activity. Summed up:
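RAW264.7 cells, 1 × 10⁴ per well in DMEM with 10% FBS, were exposed to compounds for 24 h. MTT (500 µg/mL) was then added for 1 h at 37 °C, formazan was dissolved in DMSO, and absorbance was read at 540 nm. Viability at 5 µM is relative to untreated control. At least three independent experiments, mean ± SD.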
On the technique in general: Tetrazolium assays rely on reduction of a dye to a coloured formazan, in cell work by metabolically active cells.

In data set [3] the target is T1, Tumor necrosis factor ligand superfamily member 11 (Mus musculus). The data set is described as follows: Inhibition of recombinant mouse RANKL-induced NF-kappaB expression in nucleus of mouse RAW264.7 cells at 5 uM preincubated for 1 hr followed by RANKL addition measured after 24 hrs by ELISA plate analysis. The data set is classed as cell-based. Summed up:
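Cells were pretreated 1 h with compound in α-MEM/10% FBS, then stimulated with RANKL (100 ng/mL) for 24 h. NF-κB p65 DNA binding in nuclear extracts was measured on plates coated with the response element, using primary plus tagged secondary antibody. Absorbance was read at 450 nm.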

Data set [4] has the same target. Nature of the data set: Inhibition of recombinant mouse RANKL-induced osteoclastogenesis of mouse RAW264.7 cells assessed as suppression of TRAP mRNA expression at 2.5 to 5 uM preincubated for 1 hr followed by RANKL addition measured after 24 hrs by RT-PCR analysis. The data set is classed as cell-based. In outline:
(§1)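 RAW264.7 cells (1 × 10⁵ per dish) were serum-starved 24 h in α-MEM, pretreated with compound for 1 h, then given RANKL (100 ng/mL) for 24 h. Total RNA (2 µg) was reverse-transcribed with oligo(dT) and amplified with mouse-specific primers. Products were resolved on 1.5% agarose with EtBr and densities normalized to GAPDH, as % of control. At least two independent experiments.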

The target is the same in data set [5]. The data set is described as follows: Inhibition of recombinant mouse RANKL-induced bone resorptive activity of mature osteoclasts derived from mouse RAW264.7 cells assessed as attenuation of resorbing pit formation on dentine slices after 4 days by toluidine blue staining assay. The data set is classed as tissue-based. Summed up: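 Cells (1 × 10⁴ per well) were seeded on dentine slices in α-MEM with 10% FBS, 2 mM L-glutamine and RANKL 100 ng/mL, plus compound at 7.5, 5 or 2.5 µM. Medium was refreshed every 2 days. On day 4 cells were removed with 1 M NH₄OH and slices stained with 0.1% toluidine blue. Resorbed/total area was expressed as % of control, from more than 6 slices.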

For data set [6] the target is unchanged. The data set is described as follows: Inhibition of recombinant mouse RANKL-induced TRAP activity in mouse RAW264.7 cells using 4-nitrophenyl phosphate as TRAP substrate preincubated for 4 days followed by substrate addition measured after 15 mins by ELISA reader analysis. The data set is classed as cell-based. In outline:
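RAW264.7 cells (2 × 10⁴ per well) were cultured 4 days in α-MEM with 10% FBS, 2 mM L-glutamine and murine RANKL 100 ng/mL, with or without compound. Cells were lysed in 0.1% Triton X-100/50 mM Tris-HCl pH 7.2 on ice. They were incubated with 2 mg/mL 4-nitrophenyl phosphate in 0.09 M citrate for 15 min at 37 °C, stopped with 0.1 N NaOH, and read at 405 nm. Protein was measured by BCA.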

Data set [7] has the same target. The data set is described as follows: Inhibition of recombinant mouse RANKL-induced NF-kappaB expression in nuclear extracts of mouse RAW264.7 cells assessed as decrease in ratio of NF-kappaB to TBP level at 5 uM preincubated for 1 hr followed by RANKL addition measured after 24 hrs by Western blot analysis relative to control. In outline: (§2)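 RAW264.7 cells (1 × 10⁵ per dish) grew in DMEM/10% FBS for 24 h. They were pretreated with compound in α-MEM/10% FBS for 1 h, then given RANKL (100 ng/mL) for 24 h. Nuclear extracts (18 µg protein) were run on 12% SDS–PAGE and immunoblotted for NF-κB p65, NFATc1 and TBP (loading reference) with ECL detection. More than two cultures.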

Data set [8] shares this target. The data set is described as follows: Inhibition of recombinant mouse RANKL-induced NF-kappaB expression in nuclear extracts of mouse RAW264.7 cells assessed as decrease in ratio of NFATc1 to TBP level at 5 uM preincubated for 1 hr followed by RANKL addition measured after 24 hrs by Western blot analysis relative to control. Summed up: as §2
(In general: In western blotting, separated proteins are transferred to a membrane and probed.)

The target is the same in data set [9]. The data set is described as follows: Inhibition of recombinant mouse RANKL-induced osteoclastogenesis of mouse RAW264.7 cells assessed as suppression of NFATc1 mRNA expression at 2.5 to 5 uM preincubated for 1 hr followed by RANKL addition measured after 24 hrs by RT-PCR analysis. Type of data set: cell-based. Summed up:
as §1

Data set [10] has the same target. Nature of the data set: Inhibition of recombinant mouse RANKL-induced osteoclastogenesis of mouse RAW264.7 cells assessed as suppression of c-fos mRNA expression at 2.5 to 5 uM preincubated for 1 hr followed by RANKL addition measured after 24 hrs by RT-PCR analysis. Type of data set: cell-based. Summed up:
as §1

Data set [11] has the same target. Nature of the data set: Inhibition of recombinant mouse RANKL-induced osteoclastogenesis of mouse RAW264.7 cells assessed as suppression of cathepsin K mRNA expression at 2.5 to 5 uM preincubated for 1 hr followed by RANKL addition measured after 24 hrs by RT-PCR analysis. Type of data set: cell-based. Summed up: as §1

In general, inhibition refers to how much of the control response was suppressed.

As for `O=c1oc2ccc(-c3ccc(F)cc3F)cc2c(=O)n1-c1ccc(C(F)(F)F)cc1`, the inhibition in [1] was determined as 16.9%. For the same compound, the viability at 24 h, 5 µM in [2] was found to be 103%.
As to `COc1cccc(-n2c(=O)oc3ccc(-c4ccc(F)cc4F)cc3c2=O)c1`, in data set [1], the inhibition is 30.8%. Besides, the viability at 24 h, 5 µM in data set [2] turned out to be 106%.
Turning to `O=c1oc2ccc(-c3ccc(F)cc3F)cc2c(=O)n1-c1cc(F)ccc1F`, the inhibition entry in data set [3], in [4], in [9], in data set [10] and in data set [11] was “Active” each time. Also, the inhibition was 86.8% in [1], “Dose-dependent effect” in data set [5] and “Dose-dependent effect” in data set [6]. In [2], the viability at 24 h, 5 µM was 86.6%. Further, the fold change (FC) is 0.69 in data set [7] and 0.61 in [8].
For `O=c1oc2ccc(-c3ccc(F)cc3F)cc2c(=O)n1-c1ccccc1C(F)(F)F`, the inhibition in data set [1] was found to be 31.6%. Further, the viability at 24 h, 5 µM in [2] is 95.5%.
The like results for `N#Cc1cccc(-n2c(=O)oc3ccc(-c4ccc(F)cc4F)cc3c2=O)c1` were, in that order, 34% and 103%.
Regarding `O=c1oc2ccc(-c3ccc(F)cc3F)cc2c(=O)n1-c1cccc(C(F)(F)F)c1`, the inhibition in data set [1] was 62.9%; in data set [6] it was “Dose-dependent effect”. The viability at 24 h, 5 µM in data set [2] amounted to 100%.
As for `C#Cc1cccc(-n2c(=O)oc3ccc(-c4ccc(F)cc4F)cc3c2=O)c1`, the inhibition entry in [4], in data set [9], in data set [10] and in data set [11] was “Active” each time. Moreover, the results for the inhibition in data set [1] and in data set [6] were 57.5% and “Dose-dependent effect”, respectively. The viability at 24 h, 5 µM in data set [2] was determined as 88.4%.
For `O=c1oc2ccc(-c3ccc(F)cc3F)cc2c(=O)n1-c1ccc(F)c(F)c1`, the inhibition in data set [1] is 17.4%. For the same compound, in data set [2], the viability at 24 h, 5 µM was 72.2%.
On to `O=c1oc2ccc(-c3ccc(F)cc3F)cc2c(=O)n1-c1ccc(Cl)cc1F`, for which the inhibition in [1] came out at 19.4%. In [2], the viability at 24 h, 5 µM came out at 96.2%.
As for `O=c1oc2ccc(-c3ccc(F)cc3F)cc2c(=O)n1-c1ccc(F)cc1F`, in [1], the inhibition is 42.3%. The viability at 24 h, 5 µM in data set [2] was 96.5%.
Turning to `N#Cc1ccc(-n2c(=O)oc3ccc(-c4ccc(F)cc4F)cc3c2=O)cc1`, the inhibition in data set [1] is 29.4%. Moreover, the viability at 24 h, 5 µM in data set [2] is 108%.
With `COc1ccc(-n2c(=O)oc3ccc(-c4ccc(F)cc4F)cc3c2=O)cc1OC`, the inhibition in data set [1] was 21.2%. Also, the viability at 24 h, 5 µM in [2] was found to be 103%.
